Test results: ChEMBL document CHEMBL1275598, “In vitro activity of ceftaroline against community-associated methicillin-resistant, vancomycin-intermediate, vancomycin-resistant, and daptomycin-nonsusceptible Staphylococcus aureus isolates” (2010)
Converted amounts (≈) assume the structure as drawn. “And” between values parts separate entries of the source, which are not always exact repeats. Equal values may be shown once.

Key:
Format in all cases: functional
Staphylococcus aureus [1] = assay: Antimicrobial activity against vancomycin resistant Staphylococcus aureus VRS-10 expressing SCCmec type 2 element by microdilution method
Method in brief: (§1)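 Broth microdilution per CLSI in cation-adjusted Mueller-Hinton broth. Antibiotic powders were reconstituted per CLSI. The MIC was read visually as the lowest drug concentration with no visible growth. S. aureus ATCC 29213 and E. faecalis ATCC 29212 served as control strains. VISA and VRSA isolates came from the NARSA program.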

Staphylococcus aureus [2] = assay: Antimicrobial activity against methicillin-resistant Staphylococcus aureus
Staphylococcus aureus [3] = assay: Antimicrobial activity against community-acquired methicillin-resistant Staphylococcus aureus expressing SCCmec type 4a element by microdilution method
Method in brief: (§2)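 MIC by broth microdilution in cation-adjusted Mueller-Hinton broth, following CLSI guidelines; antibiotic powders reconstituted per CLSI. Read visually as the lowest drug concentration well with no visible growth. S. aureus ATCC 29213 and E. faecalis ATCC 29212 served as control strains. CA-MRSA: hospital patients culture-positive within 48 h of admission. DNSSA: patient blood isolates. VISA: obtained from the NARSA program.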

Staphylococcus aureus [4] = assay: Antimicrobial activity against community-acquired methicillin-resistant Staphylococcus aureus expressing SCCmec type 4 element by microdilution method; method in brief: as §2
Staphylococcus aureus [5] = assay: Antimicrobial activity against community-acquired methicillin-resistant Staphylococcus aureus expressing SCCmec type 2 element by microdilution method; method in brief: as §2
Staphylococcus aureus [6] = assay: Bactericidal activity against community-acquired methicillin-resistant Staphylococcus aureus expressing SCCmec type 4a element assessed as antibiotic concentration that reduced the number of viable cells by =>99.9% by colony count method
Method in brief: (§3)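 MBC per CLSI following microdilution in cation-adjusted Mueller-Hinton broth. Defined as the concentration giving ≥99.9% reduction in viable cells, judged from colony counts of the growth control well against Pearson rejection-value tables. CA-MRSA isolates were hospital patients' isolates with positive MRSA culture within 48 h of admission.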

Staphylococcus aureus [7] = assay: Bactericidal activity against community-acquired methicillin-resistant Staphylococcus aureus expressing SCCmec type 4 element assessed as antibiotic concentration that reduced the number of viable cells by =>99.9% by colony count method; method in brief: as §3
Staphylococcus aureus [8] = assay: Antimicrobial activity against community-acquired methicillin-resistant Staphylococcus aureus by microdilution method; method in brief: as §2
Staphylococcus aureus [9] = assay: Bactericidal activity against vancomycin-resistant Staphylococcus aureus assessed as antibiotic concentration that reduced the number of viable cells by =>99.9% by colony count method; method in brief: as §3
Staphylococcus aureus [10] = assay: Bactericidal activity against community-acquired methicillin-resistant Staphylococcus aureus assessed as antibiotic concentration that reduced the number of viable cells by =>99.9% by colony count method; method in brief: as §3
Staphylococcus aureus [11] = assay: Antimicrobial activity against vancomycin-intermediate Staphylococcus aureus by microdilution method; method in brief: as §1
Staphylococcus aureus [12] = assay: Bactericidal activity against vancomycin-intermediate Staphylococcus aureus assessed as antibiotic concentration that reduced the number of viable cells by =>99.9% by colony count method
Method in brief: (§4)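 MBC per CLSI guidelines. It was taken as the antibiotic concentration giving ≥99.9% reduction in viable cells, based on colony counts from the growth control well and rejection values from Pearson's tables.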

Staphylococcus aureus [13] = assay: Antimicrobial activity against daptomycin-nonsusceptible Staphylococcus aureus by microdilution method; method in brief: as §2
Staphylococcus aureus [14] = assay: Antimicrobial activity against vancomycin-resistant Staphylococcus aureus by microdilution method; method in brief: as §1
Staphylococcus aureus [15] = assay: Bactericidal activity against daptomycin-nonsusceptible Staphylococcus aureus assessed as antibiotic concentration that reduced the number of viable cells by =>99.9% by colony count method; method in brief: as §4
Staphylococcus aureus [16] = assay: Antimicrobial activity against vancomycin intermediate Staphylococcus aureus NRS-3 expressing SCCmec type 2 element by microdilution method; method in brief: as §2
Staphylococcus aureus [17] = assay: Antimicrobial activity against vancomycin intermediate Staphylococcus aureus NRS-4 expressing SCCmec type 2 element by microdilution method; method in brief: as §2
Staphylococcus aureus [18] = assay: Antimicrobial activity against vancomycin intermediate Staphylococcus aureus NRS-17 expressing SCCmec type 2 element by microdilution method; method in brief: as §2
Staphylococcus aureus [19] = assay: Antimicrobial activity against vancomycin intermediate Staphylococcus aureus NRS-18 expressing SCCmec type 2 element by microdilution method; method in brief: as §2
Staphylococcus aureus [20] = assay: Antimicrobial activity against vancomycin intermediate Staphylococcus aureus NRS-19 expressing SCCmec type 2 element by microdilution method; method in brief: as §2
Staphylococcus aureus [21] = assay: Antimicrobial activity against vancomycin intermediate Staphylococcus aureus NRS-22 expressing SCCmec type 2 element by microdilution method; method in brief: as §2
Staphylococcus aureus [22] = assay: Antimicrobial activity against vancomycin intermediate Staphylococcus aureus NRS-23 expressing SCCmec type 2 element by microdilution method; method in brief: as §2
Staphylococcus aureus [23] = assay: Antimicrobial activity against vancomycin intermediate Staphylococcus aureus NRS-24 expressing SCCmec type 2 element by microdilution method; method in brief: as §2
Staphylococcus aureus [24] = assay: Antimicrobial activity against vancomycin intermediate Staphylococcus aureus NRS-26 expressing SCCmec type 2 element by microdilution method; method in brief: as §2
Staphylococcus aureus [25] = assay: Antimicrobial activity against vancomycin intermediate Staphylococcus aureus NRS-27 expressing SCCmec type 2 element by microdilution method; method in brief: as §2
Staphylococcus aureus [26] = assay: Antimicrobial activity against vancomycin intermediate Staphylococcus aureus NRS-51 expressing SCCmec type 2 element by microdilution method; method in brief: as §2
Staphylococcus aureus [27] = assay: Antimicrobial activity against vancomycin intermediate Staphylococcus aureus NRS-68 expressing SCCmec type 2 element by microdilution method; method in brief: as §2
Staphylococcus aureus [28] = assay: Antimicrobial activity against vancomycin intermediate Staphylococcus aureus NRS-73 expressing SCCmec type 4d element by microdilution method; method in brief: as §2
Staphylococcus aureus [29] = assay: Antimicrobial activity against vancomycin intermediate Staphylococcus aureus NRS-74 expressing SCCmec type 2 element by microdilution method; method in brief: as §2
Staphylococcus aureus [30] = assay: Antimicrobial activity against vancomycin intermediate Staphylococcus aureus NRS-76 expressing SCCmec type 2 element by microdilution method; method in brief: as §1
Staphylococcus aureus [31] = assay: Antimicrobial activity against vancomycin intermediate Staphylococcus aureus NRS-118 expressing SCCmec type 1 element by microdilution method; method in brief: as §2
Staphylococcus aureus [32] = assay: Antimicrobial activity against vancomycin intermediate Staphylococcus aureus NRS-126 expressing SCCmec type 2 element by microdilution method; method in brief: as §2
Staphylococcus aureus [33] = assay: Antimicrobial activity against vancomycin intermediate Staphylococcus aureus NRS-402 expressing SCCmec type 2 element by microdilution method; method in brief: as §2
Staphylococcus aureus [34] = assay: Antimicrobial activity against vancomycin intermediate Staphylococcus aureus NRS-403 expressing SCCmec type 2 element by microdilution method; method in brief: as §2
Staphylococcus aureus [35] = assay: Antimicrobial activity against vancomycin intermediate Staphylococcus aureus NRS-404 expressing SCCmec type 2 element by microdilution method; method in brief: as §2
Staphylococcus aureus [36] = assay: Antimicrobial activity against vancomycin resistant Staphylococcus aureus VRS-1 expressing SCCmec type 2 element by microdilution method; method in brief: as §1
Staphylococcus aureus [37] = assay: Antimicrobial activity against vancomycin resistant Staphylococcus aureus VRS-2 expressing SCCmec type 2 element by microdilution method; method in brief: as §1
Staphylococcus aureus [38] = assay: Antimicrobial activity against vancomycin resistant Staphylococcus aureus VRS-3 expressing SCCmec type 4 element by microdilution method; method in brief: as §1
Staphylococcus aureus [39] = assay: Antimicrobial activity against vancomycin resistant Staphylococcus aureus VRS-4 expressing SCCmec type 4 element by microdilution method; method in brief: as §1
Staphylococcus aureus [40] = assay: Antimicrobial activity against vancomycin resistant Staphylococcus aureus VRS-5 expressing SCCmec type 2 element by microdilution method; method in brief: as §1
Staphylococcus aureus [41] = assay: Antimicrobial activity against vancomycin resistant Staphylococcus aureus VRS-6 expressing SCCmec type 2 element by microdilution method; method in brief: as §1
Staphylococcus aureus [42] = assay: Antimicrobial activity against vancomycin resistant Staphylococcus aureus VRS-7 expressing SCCmec element by microdilution method; method in brief: as §1
Staphylococcus aureus [43] = assay: Antimicrobial activity against vancomycin resistant Staphylococcus aureus VRS-8 expressing SCCmec element by microdilution method; method in brief: as §1
Staphylococcus aureus [44] = assay: Antimicrobial activity against vancomycin resistant Staphylococcus aureus VRS-9 expressing SCCmec type 2 element by microdilution method; method in brief: as §1

CCO/N=C(\C(=O)N[C@@H]1C(=O)N2C(C(=O)[O-])=C(Sc3nc(-c4cc[n+](C)cc4)cs3)CS[C@H]12)c1nsc(NP(=O)(O)O)n1 [CEFTAROLINE FOSAMIL]
MIC (Staphylococcus aureus [1]): 0.5 µg/mL (≈ 0.73 µM)
MIC (Staphylococcus aureus [2]): 0.12 µg/mL (≈ 0.175 µM)
MIC90 (Staphylococcus aureus [3]): 0.5 µg/mL (≈ 0.73 µM)
MIC90 (Staphylococcus aureus [4]): 0.25 µg/mL (≈ 0.365 µM)
MIC90 (Staphylococcus aureus [5]): 1 µg/mL (≈ 1.46 µM)
MBC90 (Staphylococcus aureus [6]): 0.5 µg/mL (≈ 0.73 µM)
MBC90 (Staphylococcus aureus [7]): 0.5 µg/mL (≈ 0.73 µM)
MIC50 (Staphylococcus aureus [8]): 0.5 µg/mL (≈ 0.73 µM)
MIC90 (Staphylococcus aureus [8]): 1 µg/mL (≈ 1.46 µM)
MBC50 (Staphylococcus aureus [9]): 0.5 µg/mL (≈ 0.73 µM)
MBC (Staphylococcus aureus [9]; Staphylococcus aureus): 0.12 µg/mL (≈ 0.175 µM)
MBC50 (Staphylococcus aureus [10]): 0.5 µg/mL (≈ 0.73 µM)
MBC (Staphylococcus aureus [10]; Staphylococcus aureus): 0.25 µg/mL (≈ 0.365 µM)
MIC50 (Staphylococcus aureus [11]): 0.5 µg/mL (≈ 0.73 µM)
MIC90 (Staphylococcus aureus [11]): 1 µg/mL (≈ 1.46 µM)
MBC50 (Staphylococcus aureus [12]): 1 µg/mL (≈ 1.46 µM)
MBC90 (Staphylococcus aureus [12]): 1 µg/mL (≈ 1.46 µM)
MBC (Staphylococcus aureus [12]; Staphylococcus aureus): 0.5 µg/mL (≈ 0.73 µM)
MIC (Staphylococcus aureus [13]): 0.55 µg/mL and 0.25 µg/mL
MIC50 (Staphylococcus aureus [13]; Staphylococcus aureus): 0.5 µg/mL (≈ 0.73 µM)
MIC50 (Staphylococcus aureus [14]): 0.5 µg/mL (≈ 0.73 µM)
MIC90 (Staphylococcus aureus [14]): 0.5 µg/mL (≈ 0.73 µM)
MBC (Staphylococcus aureus [15]): 0.74 µg/mL and 0.25 µg/mL
MBC50 (Staphylococcus aureus [15]): 1 µg/mL (≈ 1.46 µM)
MIC (Staphylococcus aureus [16]): 1 µg/mL (≈ 1.46 µM)
MIC (Staphylococcus aureus [17]): 0.5 µg/mL (≈ 0.73 µM)
MIC (Staphylococcus aureus [18]): 0.5 µg/mL (≈ 0.73 µM)
MIC (Staphylococcus aureus [19]): 0.5 µg/mL (≈ 0.73 µM)
MIC (Staphylococcus aureus [20]): 0.5 µg/mL (≈ 0.73 µM)
MIC (Staphylococcus aureus [21]): 0.5 µg/mL (≈ 0.73 µM)
MIC (Staphylococcus aureus [22]): 0.5 µg/mL (≈ 0.73 µM)
MIC (Staphylococcus aureus [23]): 0.5 µg/mL (≈ 0.73 µM)
MIC (Staphylococcus aureus [24]): 0.25 µg/mL (≈ 0.365 µM)
MIC (Staphylococcus aureus [25]): 0.5 µg/mL (≈ 0.73 µM)
MIC (Staphylococcus aureus [26]): 1 µg/mL (≈ 1.46 µM)
MIC (Staphylococcus aureus [27]): 0.5 µg/mL (≈ 0.73 µM)
MIC (Staphylococcus aureus [28]): 0.5 µg/mL (≈ 0.73 µM)
MIC (Staphylococcus aureus [29]): 0.25 µg/mL (≈ 0.365 µM)
MIC (Staphylococcus aureus [30]): 0.25 µg/mL (≈ 0.365 µM)
MIC (Staphylococcus aureus [31]): 1 µg/mL (≈ 1.46 µM)
MIC (Staphylococcus aureus [32]): 1 µg/mL (≈ 1.46 µM)
MIC (Staphylococcus aureus [33]): 0.5 µg/mL (≈ 0.73 µM)
MIC (Staphylococcus aureus [34]): 0.5 µg/mL (≈ 0.73 µM)
MIC (Staphylococcus aureus [35]): 0.5 µg/mL (≈ 0.73 µM)
MIC (Staphylococcus aureus [36]): 1 µg/mL (≈ 1.46 µM)
MIC (Staphylococcus aureus [37]): 0.5 µg/mL (≈ 0.73 µM)
MIC (Staphylococcus aureus [38]): 0.5 µg/mL (≈ 0.73 µM)
MIC (Staphylococcus aureus [39]): 0.5 µg/mL (≈ 0.73 µM)
MIC (Staphylococcus aureus [40]): 0.5 µg/mL (≈ 0.73 µM)
MIC (Staphylococcus aureus [41]): 0.5 µg/mL (≈ 0.73 µM)
MIC (Staphylococcus aureus [42]): 0.12 µg/mL (≈ 0.175 µM)
MIC (Staphylococcus aureus [43]): 0.12 µg/mL (≈ 0.175 µM)
MIC (Staphylococcus aureus [44]): 0.25 µg/mL (≈ 0.365 µM)
